T cell HTS: modulators of CD8 T cell-vesicle binding, primary screen, mouse 2C CD8+ T cells, flow cytometry | 2C CD8+ T cell-vesicle binding; stronger effect = lower value | response (vesicle binding), % at 7 µM | hit rate 0.068% among 330,000 | AID 2052, 2009;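 active = response, share of CD8 T cells binding vesicles, and their 90th percentile fluorescence all below set limits, cut at about 80% in these data, passing the limit was not always enough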;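 note: values below 100% mean blocked vesicle binding to the CD8+ T cells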
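Material: 2C TCR transgenic mouse naive CD8+ T cells, MACS-purified. Also added: QL9-charged Drosophila Ld/ICAM-1/B7-1 vesicles. Timing: binding 1.5 h at 37 °C. Measured by: high-throughput flow cytometry with anti-B7-1 and anti-CD8 staining. Read-out: percent CD8+ FL2 mean versus row control. Controls: Unloaded micro-vesicles (low), QL9 vesicles with 0.7% DMSO (high).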
Beta2AR agonist: beta2AR agonists driving receptor internalization, primary screen, cell-based, FAP fluorogen, flow cytometry | Beta-2 adrenergic receptor (Homo sapiens), P07550 | hit rate 0.43% among 340,000 | AID 504454, 2011 | Am2.2-beta2AR cells | response, % (no concentration beside the values);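 active = response above a set limit, near 3 SD of response in nonfluorescent compounds, cut at about 42% in these data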
Target sequence (P07550 whole entry, looked up): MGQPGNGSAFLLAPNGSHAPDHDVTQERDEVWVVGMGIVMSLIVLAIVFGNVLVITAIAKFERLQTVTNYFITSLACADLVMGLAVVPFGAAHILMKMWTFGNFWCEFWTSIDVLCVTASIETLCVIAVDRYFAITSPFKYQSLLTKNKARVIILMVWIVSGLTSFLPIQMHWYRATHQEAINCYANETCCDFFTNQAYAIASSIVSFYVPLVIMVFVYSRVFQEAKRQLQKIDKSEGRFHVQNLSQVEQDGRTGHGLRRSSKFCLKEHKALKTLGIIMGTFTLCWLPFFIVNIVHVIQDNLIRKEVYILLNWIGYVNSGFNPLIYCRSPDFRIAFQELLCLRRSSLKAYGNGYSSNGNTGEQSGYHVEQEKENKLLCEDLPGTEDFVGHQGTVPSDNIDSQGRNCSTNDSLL
Granule exo inh: LAMP-1 surface exposure blockers, TALL-104 cells – cell-based, flow cytometry, MLPCN library, primary screen; TALL-104 LAMP-1 surface exposure; cells stimulated with thapsigargin and PMA; inhibition, % at 10 µM; hit rate 0.66% among 360,000; AID 651702, 2012;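 active = inhibition above about 55%, limit read from the data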
rCAG binder: binders of r(CAG) RNA repeats, primary screen, biochemical, fluorescence | r(CAG) RNA repeat, TO-PRO-1 dye displacement fluorescence | inhibition, % at 3 µM | hit rate 1.3% among 370,000 | AID 651821, 2012;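 active = inhibition above the plate cutoff, the mean of all test compounds on that plate plus 3 SD, cut at about 35% in these data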;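 note: 0% = DMSO alone and 100% = 100 µM mitoxantrone as full dye displacement; higher means more dye released from RNA so lower well fluorescence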
MPTP inh: mitochondrial permeability transition pore inhibitors, primary screen, biochemical, isolated mouse mitochondria, absorbance; Ca2+ swelling absorbance, 30 min; inhibition, % at 10 µM; hit rate 1.4% among 360,000; AID 602449, 2012;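 active = inhibition of 50% or more, scaled per plate between neutral and stimulator controls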;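 note: 0% = DMSO wells given calcium and 100% = 1 mM EGTA wells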
V-ATPase pH: regulators of yeast V-ATPase proton pumping, primary screen, pHLuorin cytosolic pH fluorescence | hit rate 0.37% among 350,000 | AID 504577, 2011 | response, % at 10 µM | S. cerevisiae; in the data active = response mostly above about 7.3%, no sharp cut-off; inactive = mostly below about 5.4%; note: actives read high
rCAG bind conf: small molecules binding CAG repeat RNA – biochemical, fluorescence, confirmation. shares compounds with rCAG binder. inhibition, % at 3 µM. r(CAG) RNA repeat, TO-PRO-1 dye displacement fluorescence. hit rate 70% among 4,300;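 active = inhibition above a per-plate cutoff, the mean inhibition of sample wells plus 3 SD, cut at about 35% in these data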;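 note: loss of TO-PRO-1 fluorescence as compound displaces dye from 1x1 AA loop RNA; 0% = DMSO only wells and 100% = 100 µM mitoxantrone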
DNA CAG counter: displacement of TO-PRO-1 from CAG DNA duplex, counter-screen for rCAG RNA repeat binder project, biochemical, fluorescence, TO-PRO-1 dye, d(CAG) DNA oligo; inhibition, % at 3 µM; shares compounds with rCAG binder; AID 652068, 2013; d(CAG) DNA oligo TO-PRO-1 dye displacement; hit rate 94% among 4,300;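 active = inhibition above its plate's cutoff, the mean test-well inhibition plus 3 SD, cut at about 4.8% in these data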;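 note: 0% = DNA dye mix with DMSO and 100% = 100 µM mitoxantrone; hits displace the dye from DNA and so lower well fluorescence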
The depositor's hits bear a star. The list is not random: actives were taken first. Their share in the collection is about 3.8%.

`CCOC(=O)c1c(C)oc2c1cc(NS(=O)(=O)c1ccc(C(=O)O)cc1)c1ccccc12` gave T cell HTS 514.5, Beta2AR agonist -1.4, Granule exo inh 4.1, rCAG binder 66.5*, MPTP inh -2.4, V-ATPase pH -0.8, rCAG bind conf 54.8* and DNA CAG counter 19.6*.
Cc1cccc(NS(=O)(=O)c2nnc(NC(=O)c3ccc(C)c(C)c3)s2)c1 was read as T cell HTS 365.5, Beta2AR agonist 5.4, Granule exo inh -1.2, rCAG binder 40.9*, MPTP inh -1.4, V-ATPase pH 1.2, rCAG bind conf 36.7* and DNA CAG counter 14.5*.
`N#Cc1c(SCC(=O)O)nc(N2CCCCC2)c2c1CCCC2` gave T cell HTS 766.0, Beta2AR agonist -1.6, Granule exo inh 11.3, rCAG binder 34.6*, MPTP inh 0.9, V-ATPase pH 1.7, rCAG bind conf 26.8 and DNA CAG counter 7.1*.
O=S1(=O)c2ccc(Br)cc2OC[C@H](Cc2ccccc2)N1Cc1cn(Cc2ccc(C(F)(F)F)cc2)nn1 was read as rCAG binder 2.7.
O=C(CSc1nnc(-c2ccc(Cl)cc2)n1Cc1ccco1)Nc1ccc(S(=O)(=O)Nc2nccs2)cc1 was read as rCAG binder 76.9*, rCAG bind conf 68.6* and DNA CAG counter 32.0*.
Screening CCN=c1scc(C)n1/N=C/c1ccc(O)c(O)c1O returned T cell HTS 359.5, Beta2AR agonist 8.1, Granule exo inh 0.1, rCAG binder 38.2*, MPTP inh 6.7, V-ATPase pH 0.7, rCAG bind conf 49.3* and DNA CAG counter 18.6*.
COc1ccc(-c2nc3c(c(SCC(=O)Nc4cccc(O)c4)n2)Cc2c(CO)cnc(C)c2O3)cc1 was read as T cell HTS 175.7, Beta2AR agonist 16.0, Granule exo inh 6.2, rCAG binder 57.8*, MPTP inh -1.0, V-ATPase pH -5.0, rCAG bind conf 25.2 and DNA CAG counter 15.8*.
For CC(C)c1ccc(/C=N/n2c(-c3ccccc3)n[nH]c2=S)cc1 the results were T cell HTS 304.5, Beta2AR agonist 7.4, Granule exo inh -8.6, rCAG binder 38.9*, MPTP inh -0.2, V-ATPase pH -0.3, rCAG bind conf 46.4* and DNA CAG counter 13.2*.
Cc1noc(NS(=O)(=O)c2ccc(NC(=O)c3cc(S(=O)(=O)Nc4ccc(F)cc4)ccc3Cl)cc2)c1C was read as Beta2AR agonist -3.2, Granule exo inh -2.9, rCAG binder 59.2*, MPTP inh 1.4, V-ATPase pH -4.1, rCAG bind conf 51.5* and DNA CAG counter 22.8*.
`COc1cc(C)c(CN2CCC(Oc3ccc(C(=O)N4CCCC4)cc3)CC2)cc1C` gave T cell HTS 380.0, Beta2AR agonist 0.5, Granule exo inh -0.6, rCAG binder -10.6, MPTP inh 0.4 and V-ATPase pH -0.6.
Screening CCCCCCCCN1C(=O)[C@@H](CC(=O)NCCCOCCCC)C[C@@]2(C(=O)OC)C1=C[C@H](C(C)C)O[C@@H]2C1CC1 returned rCAG binder 8.9.
For COc1ccc(Br)c2oc(S)cc(=O)c12 the results were T cell HTS 234.2, Beta2AR agonist -1.2, Granule exo inh 0.3, rCAG binder 40.7*, MPTP inh 1.5, V-ATPase pH 4.0, rCAG bind conf 25.2 and DNA CAG counter 7.6*.
For COc1ccc(S(=O)(=O)/N=C2/NC(=O)/C(=C/c3ccco3)S2)cc1 the results were T cell HTS 164.0, Beta2AR agonist -6.5, Granule exo inh 36.0, rCAG binder 85.0*, MPTP inh 0.4, V-ATPase pH -2.9, rCAG bind conf 41.7* and DNA CAG counter 11.1*.
`CC(C)S(=O)(=O)c1csc(C(=O)NNC(=O)Nc2ccccc2)c1Cl` gave T cell HTS 142.6, Beta2AR agonist 3.5, Granule exo inh -2.4, rCAG binder 14.8, MPTP inh 1.5 and V-ATPase pH 3.7.
Screening COc1cc(/C=C(\C#N)C(=O)NCc2ccccc2)ccc1OCc1ccc(C(=O)O)cc1 returned T cell HTS 307.4, Beta2AR agonist 3.0, Granule exo inh -3.0, rCAG binder 43.5*, MPTP inh -0.1, V-ATPase pH 4.8, rCAG bind conf 30.5 and DNA CAG counter 5.9*.
`O=C(O)c1cc(NC(=O)c2ccc([N+](=O)[O-])cc2)cc(NC(=O)c2ccc([N+](=O)[O-])cc2)c1` gave T cell HTS 172.2, Beta2AR agonist -6.9, Granule exo inh -7.1, rCAG binder 49.8*, MPTP inh 0.0, V-ATPase pH -4.2, rCAG bind conf 33.6 and DNA CAG counter 7.2*.
COc1cc(OC)c(NC(=O)c2ccc3c(SCC(=O)O)c4c(nc3c2)CCCC4)cc1Cl was read as T cell HTS 873.0, Beta2AR agonist -6.8, Granule exo inh -1.3, rCAG binder 50.6*, MPTP inh -0.6, V-ATPase pH 0.0, rCAG bind conf 62.1* and DNA CAG counter 24.4*.
For CN(C)c1ccc(-c2nn3c(-c4ccco4)nnc3s2)cc1 the results were rCAG binder 9.8.
`Cc1coc2c1C(=O)C(=O)c1c-2ccc2c1CCCC2(C)C` gave T cell HTS 347.4, Beta2AR agonist 7.4, Granule exo inh -1.5, rCAG binder 43.3*, MPTP inh 19.3, V-ATPase pH 1.9, rCAG bind conf 23.3 and DNA CAG counter 13.1*.
For OCCN1CCCC12CCC(c1ccccc1)CC2 (stereo not drawn) the results were rCAG binder 0.8.
For Cc1ccc(-c2csc(NC(=O)c3ccc(C)o3)n2)cc1 the results were T cell HTS 90.0, Beta2AR agonist 7.6, Granule exo inh 0.3, rCAG binder 3.7, MPTP inh 1.3 and V-ATPase pH -0.9.
`CC(=O)N1CCN(c2ccccc2NC(=O)COc2cc(C)ccc2C(C)C)CC1` gave T cell HTS 294.1, Beta2AR agonist 20.1, Granule exo inh -1.9, rCAG binder -7.1, MPTP inh -1.4 and V-ATPase pH 1.9.

Screening data deposited in PubChem BioAssay by several laboratories.
